{"source": "ChEMBL document CHEMBL4152184", "about": "“NB 06: From a simple lysosomotropic aSMase inhibitor to tools for elucidating the role of lysosomes in signaling apoptosis and LPS-induced inflammation” (Eur J Med Chem, 2018)", "key": {"MONO-MAC-6 [1]": {"test_system": "MONO-MAC-6", "experiment": "Upregulation of CXCL10 mRNA expression level in human MONO-MAC-6 cells at 5 uM incubated for 30 mins measured after 2 hrs by oligonucleotide array hybridization assay relative to control", "assay_type": "functional"}, "MONO-MAC-6 [2]": {"test_system": "MONO-MAC-6", "experiment": "Downregulation of PTGS2 mRNA expression level in human MONO-MAC-6 cells at 5 uM incubated for 30 mins measured after 1 hr by oligonucleotide array hybridization assay relative to control", "assay_type": "functional", "summary_of_the_method": "(§1)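 Total RNA was isolated, transcribed and labeled with DY-647 dye, then co-hybridized with DY-548-labeled cDNA from untreated cells on an inflammation oligonucleotide chip (780 gene probes). Differential expression >1.5 was taken as significant.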"}, "MONO-MAC-6 [3]": {"test_system": "MONO-MAC-6", "experiment": "Downregulation of CXCL2 mRNA expression level in human MONO-MAC-6 cells at 5 uM incubated for 30 mins measured after 4 hrs by oligonucleotide array hybridization assay relative to control", "assay_type": "functional", "summary_of_the_method": "as §1"}, "MONO-MAC-6 [4]": {"test_system": "MONO-MAC-6", "experiment": "Upregulation of PTGS2 mRNA expression level in LPS-stimulated human MONO-MAC-6 cells at 5 uM preincubated for 30 mins followed by LPS stimulation measured after 1 hr by oligonucleotide array hybridization assay (reference value: 1.01)", "assay_type": "functional"}, "MONO-MAC-6 [5]": {"test_system": "MONO-MAC-6", "experiment": "Upregulation of CCL20 mRNA expression level in LPS-stimulated human MONO-MAC-6 cells at 5 uM preincubated for 30 mins followed by LPS stimulation measured after 4 hrs by oligonucleotide array hybridization assay (reference value: 10.69)", "assay_type": "functional"}, "[6]": {"biological_target": "T1, Sphingomyelin phosphodiesterase (Homo sapiens) (UniProt P17405)", "T1 sequence (whole entry)": "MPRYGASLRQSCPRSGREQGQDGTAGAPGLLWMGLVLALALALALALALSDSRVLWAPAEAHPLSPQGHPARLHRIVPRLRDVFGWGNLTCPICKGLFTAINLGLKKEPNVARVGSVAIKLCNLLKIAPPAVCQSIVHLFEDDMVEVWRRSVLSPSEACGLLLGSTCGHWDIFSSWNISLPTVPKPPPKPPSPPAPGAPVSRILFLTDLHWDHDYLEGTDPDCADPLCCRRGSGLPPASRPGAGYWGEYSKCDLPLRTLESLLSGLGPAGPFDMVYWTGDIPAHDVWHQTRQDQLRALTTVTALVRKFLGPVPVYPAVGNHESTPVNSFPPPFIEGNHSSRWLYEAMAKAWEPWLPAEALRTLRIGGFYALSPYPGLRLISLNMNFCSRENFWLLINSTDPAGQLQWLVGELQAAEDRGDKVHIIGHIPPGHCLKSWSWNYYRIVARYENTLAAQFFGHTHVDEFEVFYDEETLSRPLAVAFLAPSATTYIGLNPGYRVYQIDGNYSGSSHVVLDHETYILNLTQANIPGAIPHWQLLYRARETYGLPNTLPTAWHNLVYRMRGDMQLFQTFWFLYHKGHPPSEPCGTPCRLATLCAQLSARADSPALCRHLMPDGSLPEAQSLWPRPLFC", "experiment": "Inhibition of mmLDL-stimulated acid sphingomyelinase in human PBMC lysates up to 10 uM preincubated for 30 mins followed by mmLDL stimulation measured after 4 hrs by YO-PRO-1/Hoechst 33342 staining based assay"}, "MONO-MAC-6 [7]": {"test_system": "MONO-MAC-6", "experiment": "Upregulation of HSPA1A mRNA expression level in LPS-stimulated human MONO-MAC-6 cells preincubated for 30 mins followed by LPS stimulation measured after 4 hrs by qRT-PCR analysis relative to control", "assay_type": "functional"}, "MONO-MAC-6 [8]": {"test_system": "MONO-MAC-6", "experiment": "Downregulation of TNFalpha mRNA expression level in human MONO-MAC-6 cells at 5 uM incubated for 30 mins measured after 4 hrs by qRT-PCR method relative to control", "assay_type": "functional"}, "PBMC": {"test_system": "PBMC", "experiment": "Inhibition of TNFalpha-stimulated apoptosis in human PBMC assessed as apoptotic cells at 2 uM preincubated for 30 mins followed by TNFalpha stimulation measured after 4 hrs by YO-PRO-1/Hoechst 33342 staining based assay relative to control", "assay_type": "functional", "parameters": "scale not given: the % may be the effect or the level left", "summary_of_the_method": "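PBMC pre-incubated 30 min with 2 μM compound, then stimulated with mmLDL (27 μg/mL; line 5) or TNFalpha (3 ng/mL; line 1) for 4 h. Apoptotic cells stained with YO-PRO-1 and all cells with Hoechst 33342. Each plate had control, stimulus, compound alone and compound plus stimulus; n = 3. Values are on a 0% (untreated control, corrected for spontaneous apoptosis) to 100% (stimulus alone) scale; means ± SE.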"}, "MONO-MAC-6 [9]": {"test_system": "MONO-MAC-6", "experiment": "Upregulation of CXCL3 mRNA expression level in human MONO-MAC-6 cells at 5 uM incubated for 30 mins measured after 2 hrs by oligonucleotide array hybridization assay relative to control", "assay_type": "functional"}, "MONO-MAC-6 [10]": {"test_system": "MONO-MAC-6", "experiment": "Upregulation of CXCL2 mRNA expression level in LPS-stimulated human MONO-MAC-6 cells at 5 uM preincubated for 30 mins followed by LPS stimulation measured after 2 hrs by qRT-PCR method (reference value: 4.77)", "assay_type": "functional"}, "MONO-MAC-6 [11]": {"test_system": "MONO-MAC-6", "experiment": "Upregulation of ICAM1 mRNA expression level in LPS-stimulated human MONO-MAC-6 cells at 5 uM preincubated for 30 mins followed by LPS stimulation measured after 6 hrs by oligonucleotide array hybridization assay (reference value: 2.90)", "assay_type": "functional"}, "MONO-MAC-6 [12]": {"test_system": "MONO-MAC-6", "experiment": "Downregulation of CCL20 mRNA expression level in human MONO-MAC-6 cells at 5 uM incubated for 30 mins measured after 6 hrs by oligonucleotide array hybridization assay relative to control", "assay_type": "functional", "summary_of_the_method": "as §1"}, "MONO-MAC-6 [13]": {"test_system": "MONO-MAC-6", "experiment": "Upregulation of IL23A mRNA expression level in LPS-stimulated human MONO-MAC-6 cells at 5 uM preincubated for 30 mins followed by LPS stimulation measured after 4 hrs by qRT-PCR method (reference value: 10.78)", "assay_type": "functional"}, "[14]": {"biological_target": "T2, Acid ceramidase (Homo sapiens) (UniProt Q13510)", "T2 sequence (whole entry)": "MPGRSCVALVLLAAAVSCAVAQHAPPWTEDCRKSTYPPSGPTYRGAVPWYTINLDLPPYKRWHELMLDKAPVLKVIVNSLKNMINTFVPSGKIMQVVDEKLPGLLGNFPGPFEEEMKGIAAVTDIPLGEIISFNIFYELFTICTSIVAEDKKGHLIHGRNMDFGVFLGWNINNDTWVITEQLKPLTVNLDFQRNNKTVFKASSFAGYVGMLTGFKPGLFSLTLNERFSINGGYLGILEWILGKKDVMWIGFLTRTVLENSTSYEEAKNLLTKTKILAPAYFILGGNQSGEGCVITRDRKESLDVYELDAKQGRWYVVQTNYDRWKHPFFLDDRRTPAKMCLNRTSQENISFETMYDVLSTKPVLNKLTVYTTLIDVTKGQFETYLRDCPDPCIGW", "experiment": "Inhibition of exogenous C6-ceramid-stimulated acid ceramidase in human PBMC assessed as ratio of C16-ceramide/lipid phosphate level at 10 uM preincubated for 30 mins followed by C6-ceramid stimulation measured after 4 hrs by HPLC method (reference value: 2.19)", "assay_type": "cell-based", "summary_of_the_method": "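Human macrophages from primary culture were preincubated 30 min with 10 µM compound. They were then stimulated 4 h with mmLDL (54 µg/mL), TNFalpha (3 ng/mL) or exogenous C6-ceramide (10 µM), or left unstimulated. Individual ceramide species (C16 and C24:1) were quantified in the cell lipid extracts.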"}, "MONO-MAC-6 [15]": {"test_system": "MONO-MAC-6", "experiment": "Downregulation of CXCL3 mRNA expression level in human MONO-MAC-6 cells at 5 uM incubated for 30 mins measured after 4 hrs by oligonucleotide array hybridization assay relative to control", "assay_type": "functional", "summary_of_the_method": "as §1"}}, "note": "Activity calls are given as the source filed them. The calls are words filed in the database; no cut-off is given here.", "data": [{"smiles": "COc1ccc(CCN(C)CCCn2c3ccccc3c3ccccc32)cc1", "values": [{"measurement": "fold change (FC)", "setting": "MONO-MAC-6 [1]", "value": 1}, {"measurement": "fold change (FC)", "setting": "MONO-MAC-6 [2]", "value": 1.1}, {"measurement": "fold change (FC)", "setting": "MONO-MAC-6 [3]", "value": 2.28}, {"measurement": "fold change (FC)", "setting": "MONO-MAC-6 [4]", "value": 1.1}, {"measurement": "fold change (FC)", "setting": "MONO-MAC-6 [5]", "value": 4.54}, {"measurement": "inhibition", "setting": "[6]", "value": "inactive"}, {"measurement": "fold change (FC)", "setting": "MONO-MAC-6 [7]", "value": 2.67}, {"measurement": "fold change (FC)", "setting": "MONO-MAC-6 [8]", "value": 2.86}, {"measurement": "Activity", "setting": "PBMC", "value": 19, "unit": "%"}, {"measurement": "fold change (FC)", "setting": "MONO-MAC-6 [9]", "value": 1.25}, {"measurement": "fold change (FC)", "setting": "MONO-MAC-6 [10]", "value": 5.03}, {"measurement": "fold change (FC)", "setting": "MONO-MAC-6 [11]", "value": 1.15}, {"measurement": "fold change (FC)", "setting": "MONO-MAC-6 [12]", "value": 5.68}, {"measurement": "fold change (FC)", "setting": "MONO-MAC-6 [13]", "value": 1.71}, {"measurement": "Ratio", "setting": "[14]", "value": 0.47}, {"measurement": "fold change (FC)", "setting": "MONO-MAC-6 [15]", "value": 1.21}]}]}
